Results from ChEMBL document CHEMBL4400536, “Design and synthesis of aminothiazole based Hepatitis B Virus (HBV) capsid inhibitors” (Eur J Med Chem, 2019).
pIC50: −log10 of the molar value. Calls of active or inactive are those of the source. No cut-off for these calls is given here.

Tests used:
[1] = molecular target: Core antigen (Hepatitis B virus) (UniProt Q03732); assay: Inhibition of GFP-fused Hepatitis B Virus capsid expressed in HEK293T cells at 50 uM after 48 hrs relative to control; type: cell-based
Outline: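 BiFC assay: HBc fused to Venus fragments VN (1–154) and VC (155–239) were co-transfected into 293T cells, then compounds were added. The dose series used 0, 0.5, 5 and 50 μM; SAR used 50 μM as percent inhibition. After 48 h, reconstituted fluorescence was read as mean fluorescent intensity on a plate reader, with fluorescence microscopy images.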

[2] = Cytotoxicity against human HepG2.2.15 cells; type: cell-based, HepG2 2.2.15
[3] = tested on: Hepatitis B virus; assay: Antiviral activity against Hepatitis B virus infected in human HepG2.2.15 cells assessed as inhibition of viral replication after 7 days by RT-PCR analysis; type: functional, organism-based; conditions: for pIC50: HepG2.2.15, 168 h

Sequence of Core antigen (Hepatitis B virus) (Q03732 as listed by the source): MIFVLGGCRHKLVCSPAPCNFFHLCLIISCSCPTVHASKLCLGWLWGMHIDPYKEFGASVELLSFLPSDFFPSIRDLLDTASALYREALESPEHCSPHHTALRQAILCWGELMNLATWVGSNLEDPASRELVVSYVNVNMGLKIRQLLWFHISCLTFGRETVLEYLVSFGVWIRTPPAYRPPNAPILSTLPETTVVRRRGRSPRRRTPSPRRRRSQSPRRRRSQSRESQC

Row | SMILES | inhibition [1] | CC50 [2] | Activity [3] | pIC50 [3]
1 | COc1ccc(C(=O)Nc2ncc(C(Sc3ccc4ccccc4c3)c3ccc(Cl)cc3)s2)cc1 (stereo not drawn) | 49% | – | – | –
2 | N#Cc1cccc(C(=O)Nc2ncc(C(Oc3ccc4cc(Br)ccc4c3)c3ccc(Cl)cc3)s2)c1 (stereo not drawn) | 70% | > 50 µM | – | –
3 | O=C(Nc1ncc(Cc2ccc(F)cc2)s1)c1ccc(Cl)cc1Cl | inactive | > 50 µM | – | –
4 | CC(C)(C)OC(=O)Nc1ncc(C(Oc2ccc(Cc3ccccc3)cc2)c2ccc(Cl)cc2)s1 (stereo not drawn) | inactive | > 50 µM | – | –
5 | CCOC(=O)C1=C(CN2CCOCC2)NC(c2nccs2)=NC1c1ccc(F)cc1Br (stereo not drawn) | – | – | Dose-dependent effect | –
6 | CC(C)(C)OC(=O)Nc1ncc(C(Oc2ccc(Br)cc2)c2ccc(Cl)cc2)s1 (stereo not drawn) | inactive | > 50 µM | – | –
7 | O=C(Nc1ncc(Cc2ccc(F)cc2)s1)c1cccs1 | – | > 500 µM | – | 5.21
8 | CCc1ccc(S(=O)(=O)Nc2ncc(C(Oc3ccc4cc(Br)ccc4c3)c3ccc(Cl)cc3)s2)cc1 (stereo not drawn) | inactive | > 50 µM | – | –
9 | O=S(=O)(Nc1ncc(C(Oc2ccc3cc(Br)ccc3c2)c2ccc(Cl)cc2)s1)c1ccc2ccccc2c1 (stereo not drawn) | inactive | > 50 µM | – | –
10 | O=C(Nc1ncc(Cc2ccc(Cl)cc2)s1)c1ccc(F)cc1F | inactive | – | – | –
11 | COc1ccc(C(=O)Nc2ncc(C(Oc3ccc4cc(Br)ccc4c3)c3ccc(Br)cc3)s2)cc1 (stereo not drawn) | 78% | > 50 µM | – | –
12 | CC(C)(C)OC(=O)Nc1ncc(C(Oc2ccc(F)c(Cl)c2)c2ccc(Cl)cc2)s1 (stereo not drawn) | inactive | > 50 µM | – | –
13 | CC(C)(C)OC(=O)Nc1ncc(C(Oc2ccc3cc(Br)ccc3c2)c2ccc(Cl)cc2)s1 (stereo not drawn) | 55% | > 50 µM | – | 5.64
14 | CC(C)(C)OC(=O)Nc1ncc(C(Oc2ccc(OCc3ccccc3)cc2)c2ccc(Cl)cc2)s1 (stereo not drawn) | inactive | > 50 µM | – | –
15 | COc1ccc(C(=O)Nc2ncc(C(Oc3ccc4cc(Br)ccc4c3)c3ccc(F)cc3)s2)cc1 (stereo not drawn) | 76% | > 50 µM | – | –
16 | O=C(Nc1ncc(C(Oc2ccc3cc(Br)ccc3c2)c2ccc(Cl)cc2)s1)c1cc(F)c(F)cc1F (stereo not drawn) | 44% | – | – | –
17 | O=C(Nc1ncc(C(Oc2ccc3cc(Br)ccc3c2)c2ccc(Cl)cc2)s1)C1CC1 (stereo not drawn) | 67% | – | – | –
18 | COc1ccc(C(=O)Nc2ncc(C(Oc3ccc4ccc(Br)cc4c3)c3ccc(S(C)(=O)=O)cc3)s2)cc1 (stereo not drawn) | inactive | – | – | –
19 | Cc1ccc(COC(c2ccccc2)c2cnc(NC(=O)c3cccs3)s2)cc1 (stereo not drawn) | 64% | – | – | –
20 | O=S(=O)(Nc1ncc(C(Oc2ccc3cc(Br)ccc3c2)c2ccc(Cl)cc2)s1)c1cccs1 (stereo not drawn) | 44% | – | – | –
21 | COc1ccc(C(=O)Nc2ncc(C(Oc3ccc4cc(Br)ccc4c3)c3ccc(Cl)cc3)s2)cc1 (stereo not drawn) | 54% | > 50 µM | – | 5.84
22 | O=C(Nc1ncc(C(Oc2ccc3cc(Br)ccc3c2)c2ccc(Cl)cc2)s1)C1CCOCC1 (stereo not drawn) | 66% | – | – | –
23 | CCCCC(CC)CNc1ncc(C(Oc2ccc3cc(Br)ccc3c2)c2ccc(Cl)cc2)s1 (stereo not drawn) | 55% | – | – | –
24 | Cc1ccc(S(=O)(=O)Nc2ncc(C(Oc3ccc4cc(Br)ccc4c3)c3ccc(Cl)cc3)s2)c2ccccc12 (stereo not drawn) | inactive | > 50 µM | – | –

Row | SMILES | inhibition [1] | CC50 [2] | Activity [3] | pIC50 [3]
25 | O=C(Nc1ncc(Cc2ccc(Cl)cc2)s1)c1cccs1 | 59% | > 50 µM | – | 5.44
26 | CC(=O)O[C@@H]1OC(C(=O)Nc2ncc(C(Oc3ccc4cc(Br)ccc4c3)c3ccc(Cl)cc3)s2)[C@@H](OC(C)=O)[C@@H](OC(C)=O)[C@H]1OC(C)=O (stereo partly drawn) | 40% | – | – | –
27 | O=S(=O)(Nc1ncc(C(Oc2ccc3cc(Br)ccc3c2)c2ccc(Cl)cc2)s1)c1ccc2c(c1)CCO2 (stereo not drawn) | inactive | > 50 µM | – | –
28 | Cc1cc(C(C)C)ccc1OC(c1ccc(Cl)cc1)c1cnc(NC(=O)OC(C)(C)C)s1 (stereo not drawn) | inactive | > 50 µM | – | –
29 | O=C(Nc1ncc(C(Oc2ccc3cc(Br)ccc3c2)c2ccc(Cl)cc2)s1)c1ccc(F)cc1 (stereo not drawn) | 50% | – | – | –
30 | O=C(Nc1ncc(Cc2ccc(Br)cc2)s1)c1ccc2ccccc2c1 | inactive | > 50 µM | – | –
31 | O=S(=O)(Nc1ncc(C(Oc2ccc3cc(Br)ccc3c2)c2ccc(Cl)cc2)s1)c1ccc(Cl)cc1 (stereo not drawn) | 50% | – | – | –
32 | CCCCCC(=O)Nc1ncc(C(Oc2ccc3cc(Br)ccc3c2)c2ccc(Cl)cc2)s1 (stereo not drawn) | inactive | > 50 µM | – | –
33 | O=C(Nc1ncc(C(Oc2ccc3cc(Br)ccc3c2)c2ccc(Cl)cc2)s1)c1cccs1 (stereo not drawn) | 47% | – | – | –
34 | Cc1ccc(C(=O)Nc2ncc(Cc3ccc(F)cc3)s2)cc1 | 53% | – | – | –
35 | O=C(Nc1ncc(C(OCc2ccc(Br)cc2)c2ccccc2)s1)c1cccs1 (stereo not drawn) | 64% | – | – | –
36 | O=C(CCCCC(=O)Nc1ncc(Cc2ccc(F)cc2)s1)Nc1ncc(Cc2ccc(F)cc2)s1 | inactive | > 50 µM | – | –
37 | CC(C)(C)C(=O)Nc1ncc(C(Oc2ccc3cc(Br)ccc3c2)c2ccc(Cl)cc2)s1 (stereo not drawn) | 47% | – | – | –
38 | O=S(=O)(Nc1ncc(C(Oc2ccc3cc(Br)ccc3c2)c2ccc(Cl)cc2)s1)c1cccc2nsnc12 (stereo not drawn) | 50% | – | – | –
39 | O=C(Nc1ncc(C(Oc2ccc3cc(Br)ccc3c2)c2ccc(Cl)cc2)s1)c1ccc(Cl)nc1 (stereo not drawn) | 45% | – | – | –
40 | Clc1ccc(C(Oc2ccc3cc(Br)ccc3c2)c2cnc(NCC3CCCCC3)s2)cc1 (stereo not drawn) | 61% | – | – | –
41 | CCN(CC)C(=O)Nc1ncc(C(Oc2ccc3cc(Br)ccc3c2)c2ccc(Cl)cc2)s1 (stereo not drawn) | 67% | – | – | –
42 | O=S(=O)(Nc1ncc(C(Oc2ccc3cc(Br)ccc3c2)c2ccc(Cl)cc2)s1)c1ccc(Cl)nc1 (stereo not drawn) | 30% | – | – | –
43 | O=C(Nc1ncc(C(Oc2ccc3cc(Br)ccc3c2)c2ccc(Cl)cc2)s1)C1CCCO1 (stereo not drawn) | 35% | – | – | –
44 | O=C(Nc1ncc(Cc2ccc(F)cc2)s1)C1CCCCC1 | inactive | > 50 µM | – | –
45 | O=C(Nc1ncc(C(OCc2ccc3ccccc3c2)c2ccccc2)s1)c1cccs1 (stereo not drawn) | 47% | – | – | –
46 | O=C(Nc1ncc(C(Oc2ccc3cc(Br)ccc3c2)c2ccc(Cl)cc2)s1)c1ccc(F)cc1Br (stereo not drawn) | 65% | > 50 µM | – | 5.45
47 | CC(C)(C)OC(=O)Nc1ncc(C(Oc2cccc(C#N)c2)c2ccc(Cl)cc2)s1 (stereo not drawn) | inactive | > 50 µM | – | –
48 | COc1ccc(Br)c(COC(c2ccccc2)c2cnc(NC(=O)c3cccs3)s2)c1 (stereo not drawn) | 45% | – | – | –

Row | SMILES | inhibition [1] | CC50 [2] | Activity [3] | pIC50 [3]
49 | CCOC(=O)CCCNc1ncc(C(Oc2ccc3cc(Br)ccc3c2)c2ccc(Cl)cc2)s1 (stereo not drawn) | 35% | – | – | –
50 | O=C(Nc1ncc(Cc2ccc(Br)cc2)s1)c1cccs1 | inactive | > 50 µM | – | –
51 | COc1ccc(COC(c2ccccc2)c2cnc(NC(=O)c3cccs3)s2)cc1 (stereo not drawn) | 64% | – | – | –
52 | Cc1ccc(C)c(S(=O)(=O)Nc2ncc(C(Oc3ccc4cc(Br)ccc4c3)c3ccc(Cl)cc3)s2)c1 (stereo not drawn) | inactive | > 50 µM | – | –
53 | O=C(Nc1ncc(Cc2ccc(F)cc2)s1)c1ccccc1 | 60% | – | – | –
54 | O=C(Nc1ncc(C(Oc2ccc3cc(Br)ccc3c2)c2ccc(Cl)cc2)s1)c1ccc(F)cc1F (stereo not drawn) | 51% | – | – | –
55 | Clc1ccc(C(Oc2ccc3cc(Br)ccc3c2)c2cnc(NCC3CCOCC3)s2)cc1 (stereo not drawn) | 43% | – | – | –
56 | O=C(Nc1ncc(C(OCc2ccc(Cl)cc2)c2ccccc2)s1)c1cccs1 (stereo not drawn) | 59% | – | – | –
57 | COC(=O)CCCCNc1ncc(C(Oc2ccc3cc(Br)ccc3c2)c2ccc(Cl)cc2)s1 (stereo not drawn) | 40% | – | – | –
58 | COc1ccc(C(=O)Nc2ncc(C(Nc3cccc4ccccc34)c3ccc(Cl)cc3)s2)cc1 (stereo not drawn) | 69% | > 50 µM | – | 5.16
59 | COCCNc1ncc(C(Oc2ccc3cc(Br)ccc3c2)c2ccc(Cl)cc2)s1 (stereo not drawn) | 37% | – | – | –
60 | Cc1noc(C)c1C(=O)Nc1ncc(C(Oc2ccc3cc(Br)ccc3c2)c2ccc(Cl)cc2)s1 (stereo not drawn) | 64% | – | – | –
61 | O=S(=O)(Nc1ncc(C(Oc2ccc3cc(Br)ccc3c2)c2ccc(Cl)cc2)s1)c1ccccc1 (stereo not drawn) | 63% | > 50 µM | – | 5.63
62 | COCCCNc1ncc(C(Oc2ccc3cc(Br)ccc3c2)c2ccc(Cl)cc2)s1 (stereo not drawn) | 38% | – | – | –
63 | COCCc1ccc(OC(c2ccc(Cl)cc2)c2cnc(NC(=O)OC(C)(C)C)s2)cc1 (stereo not drawn) | inactive | > 50 µM | – | –
64 | O=C(Nc1ncc(C(Oc2ccc3cc(Br)ccc3c2)c2ccc(Cl)cc2)s1)c1ccc(Br)cc1 (stereo not drawn) | inactive | > 50 µM | – | –
65 | O=C(Nc1ncc(C(OCc2ccc(F)cc2F)c2ccccc2)s1)c1cccs1 (stereo not drawn) | 26% | – | – | –
66 | O=C(Nc1ncc(Cc2ccc(F)cc2)s1)c1ccc(Br)cc1 | inactive | > 50 µM | – | –
67 | COc1ccc(C(=O)Nc2ncc(C(Oc3ccc4cc(Br)ccc4c3)c3ccc(C#N)cc3)s2)cc1 (stereo not drawn) | inactive | – | – | –
68 | O=C(Nc1ncc(C(Oc2ccc3cc(Br)ccc3c2)c2ccc(Cl)cc2)s1)c1ccccc1 (stereo not drawn) | 58% | – | – | –
69 | Cc1ccc(C(=O)Nc2ncc(C(Oc3ccc4cc(Br)ccc4c3)c3ccc(Cl)cc3)s2)cc1 (stereo not drawn) | 71% | – | – | –
70 | O=C(Nc1ncc(C(OCc2ccc(F)cc2Br)c2ccccc2)s1)c1cccs1 (stereo not drawn) | 27% | – | – | –
71 | Cc1cc(Br)cc(OC(c2ccc(Cl)cc2)c2cnc(NC(=O)OC(C)(C)C)s2)c1 (stereo not drawn) | inactive | > 50 µM | – | –
